Test results taken from ChEMBL document CHEMBL3856201, “5,10b-Ethanophenanthridine amaryllidaceae alkaloids inspire the discovery of novel bicyclic ring systems with activity against drug resistant cancer cells” (2016).
Activity calls are given as the source filed them. The rule behind the calls is not given here.

Columns and labels:
[1] = Antiproliferative activity against human MCF7 cells after 48 hrs by MTT assay; type: functional; settings: MCF7, 48 h
Summary of the method: (§1)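 HeLa cells were cultured in DMEM + 10% FBS and MCF-7 cells in RPMI + 10% FBS, both at 37 °C under 5% CO2. Compounds were diluted from DMSO stocks and applied for 48 h. Viability was read by MTT relative to DMSO control. The value is the concentration reducing viability by 50%, ±SD from two independent experiments of 4 replicates each.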

[2] = Antiproliferative activity against human HeLa cells after 48 hrs by MTT assay; type: functional; summary of the method: as §1
[3] = Antiproliferative activity against patient-derived TMZ-resistant GBM 031810 cells over-expressing MGMT after 48 to 96 hrs by MTT assay; type: functional; settings: Homo sapiens
[4] = Antiproliferative activity against patient-derived TMZ-sensitive GBM 090909 cells after 48 to 96 hrs by MTT assay; type: functional; settings: Homo sapiens
Summary of the method: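 Primary GBM neurosphere cultures came from resected patient tumour. Tissue was minced, dissociated with 100 U/mL collagenase in neurobasal medium for 30 min at 37 °C, filtered through 70 µm, spun at 200 × g for 5 min, and grown in ultra-low attachment wells in neurobasal medium with B27. Compounds were applied at 0.001–100 µM for 48–96 h. MTT gave the average 50%-viability concentration.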

[5] = Antiproliferative activity against patient-derived paclitaxel-resistant NCI-H2073 cells after 48 to 96 hrs by MTT assay; type: functional; settings: Homo sapiens
[6] = Antiproliferative activity against patient-derived paclitaxel-sensitive NCI-H1993 cells after 48 to 96 hrs by MTT assay; type: functional; settings: Homo sapiens
[7] = Antiproliferative activity against human MES-SA/Dx5 cells after 48 to 96 hrs by MTT assay; type: functional
Summary of the method: (§2)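 Parent MES-SA and MES-SA/Dx5 uterine sarcoma cells were grown in RPMI-1640 with 10% FBS. The Dx5 line was kept in 500 nM doxorubicin after stepwise selection from 100 nM in twofold steps, about 2 passages per step. MTT assay used 0.001–100 µM compound for 48–96 h, with 0.1% DMSO and 1 µM phenyl arsine oxide controls. The ratio is the Dx5 GI50 divided by the parent GI50.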

[8] = Antiproliferative activity against human MES-SA cells after 48 to 96 hrs by MTT assay; type: functional; summary of the method: as §2
[9] = Antiproliferative activity against drug-resistant human U373 cells after 48 to 96 hrs by MTT assay; type: functional, U-373MG ATCC; settings: U373 MG
Summary of the method: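 Culture was RPMI with 10% heat-inactivated FBS plus glutamine and antibiotics for U373 cells. Compound exposure was 0.001–100 µM for 48–96 h, with 0.1% DMSO and 1 µM phenyl arsine oxide as controls. The MTT assay gave the average concentration cutting viability by 50%; replicate numbers varied.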

[10] = Antiproliferative activity against drug-resistant human T98G cells after 48 to 96 hrs by MTT assay; type: functional
Summary of the method: (§3)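 MTT read-out. T98G and Hs683 cells were grown in DMEM with 10% FBS, glutamine, gentamicin and penicillin-streptomycin at 37 °C and 5% CO2. Compounds came from 100 or 50 mM DMSO stocks and were tested at 0.001–100 µM for 48–96 h. Controls were 0.1% DMSO (negative) and 1 µM phenyl arsine oxide (positive). The value is the mean concentration giving 50% viability loss; replicate number varied.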

[11] = Antiproliferative activity against drug-resistant human U251 cells after 48 to 96 hrs by MTT assay; type: functional; settings: U-251
Summary of the method: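 U251 cells were kept in 10% MEM with glutamine, gentamicin and penicillin-streptomycin at 37 °C and 5% CO2. After seeding they were grown 24–72 h and then given compounds at 0.001–100 µM (from 100 or 50 mM DMSO stocks) for 48–96 h. Viability was read by MTT. Vehicle control was 0.1% DMSO; 1 µM phenyl arsine oxide served as positive control. The result is the average 50%-viability-reducing concentration.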

[12] = Antiproliferative activity against drug-sensitive human Hs683 cells after 48 to 96 hrs by MTT assay; type: functional; settings: Hs 683; summary of the method: as §3
[13] = Antiproliferative activity against drug-resistant human U87 cells after 48 to 96 hrs by MTT assay; type: functional, U-87MG ATCC; settings: U-87 MG
Summary of the method: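 U87 cells grown in DMEM with glutamine, gentamicin and penicillin-streptomycin (37 °C, 95% humidity, 5% CO2) were seeded and then treated with 0.001–100 µM compound for 48–96 h. Readout was MTT. Controls were 0.1% DMSO and 1 µM phenyl arsine oxide. The value is the average concentration reducing viability 50%.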

[14] = system: NCI-H1993; test: Potentiation of paclitaxel-induced cytotoxicity against patient-derived paclitaxel-sensitive NCI-H1993 cells assessed as reduction in cell viability up to 100 uM after 96 hrs by Celltiter-Glo luminescent assay; type: functional, cell-based; settings: Homo sapiens
Summary of the method: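 NCI-H1993 cells were seeded at 4×10^3 per well and grown 24 h. […] Viability was read by CellTiter-Glo luminescence. Predicted additivity was calculated by Bliss independence, Exy = Ex + Ey − ExEy.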

[15] = system: HeLa S3; test: Inhibition of translation in human HeLaS3 assessed as induction of intact polysomes at 50 uM after 1 hr by UV-based […] method; type: functional
Summary of the method: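 HeLa S3 cells were exposed to 50 µM compound for 1 h, then analysed by polysome profiling against a DMSO-treated control profile.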

[16] = system: MES-SA; test: Selectivity ratio of GI50 for human MES-SA/Dx5 cells to GI50 for human MES-SA cells; type: functional; summary of the method: as §2
[17] = Antiproliferative activity against drug-resistant human A549 cells after 48 to 96 hrs by MTT assay; type: functional
Summary of the method: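 A549 cells grown in RPMI with 10% heat-inactivated FBS, 4 mM glutamine and antibiotics at 37 °C under 5% CO2. Compounds came from 100 or 50 mM DMSO stocks and were tested at 0.001–100 µM for 48–96 h. Read-out was MTT. The value is the mean concentration giving 50% viability loss, with varied replicate numbers. Controls were 0.1% DMSO (negative) and 1 µM phenyl arsine oxide (positive).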

[18] = Antiproliferative activity against drug-resistant human A549 cells up to 100 uM after 48 to 96 hrs by MTT assay relative to control; type: functional
Summary of the method: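 A549 cultures in RPMI with 10% heat-inactivated FBS were treated across a concentration range up to 100 µM, with phenyl arsine oxide as the nondiscriminate cytotoxic reference. Growth curves were read by MTT assay. Two independent experiments, each in 4 replicates.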

SMILES | GI50 [1] | GI50 [2] | other results
O=C1C=C[C@]23CC[N@](Cc4ccsc42)[C@H]3C1 | 12 µM | 8 µM | –
COc1cc2c(cc1OCc1ccccc1)[C@@]13C=CC(=O)C[C@@H]1[N@](CC3)C2 | 17 µM | 17 µM | –
COc1cc2c(cc1O)C[N@@]1CC[C@@]23C=CC(=O)C[C@H]13 | > 100 µM | > 100 µM | –
COc1cc2c(cc1O)C[N@@]1CC[C@@]23C=C/C(=N/O)C[C@H]13 | > 100 µM | > 100 µM | –
COc1cc2c(cc1OCc1ccccc1)C1(C=CC(=O)C=C1)CCN(C(=O)C(F)(F)F)C2 | 34 µM | 34 µM | –
Cn1nnc2c(C(N)=O)ncn2c1=O [TEMOZOLOMIDE] | – | – | GI50 [3]: > 1000 µM; GI50 [4]: 50 µM
O=C1C=C[C@]23CC[N@](Cc4cccc(OCc5ccccc5)c42)[C@H]3C1 | 11 µM | 7 µM | –
COc1cc2c(cc1OCc1ccccc1)CN(C(=O)C(F)(F)F)CCC21C=CC(=O)C=C1 | 48 µM | 38 µM | –
O=C1C=CC2(C=C1)CCN(C(=O)C(F)(F)F)Cc1c2sc2ccccc12 | 7 µM | 10 µM | GI50 [3]: 8 µM; GI50 [5]: 50 µM; GI50 [6]: 12 µM; GI50 [4]: 7 µM; GI50 [7]: 5 µM; GI50 [8]: 5 µM; GI50 [9]: 7 µM; GI50 [10]: 15 µM; GI50 [11]: 4 µM; GI50 [12]: 5 µM; GI50 [13]: 6 µM; Activity [14]: Active
O=C1C=CC2(C=C1)CCN(C(=O)C(F)(F)F)Cc1cc3c(cc12)OCCO3 | 34 µM | 21 µM | –
O=C1C=CC2(C=C1)CCN(C(=O)C(F)(F)F)Cc1c2ccc2c1OCO2 | > 100 µM | > 100 µM | –
O=C1C=C[C@]23CC[N@](Cc4c2ccc2c4OCO2)[C@H]3C1 | 73 µM | 61 µM | –
CO[C@@H]1C=C[C@@]23c4cc5c(cc4CN(C[C@@H]2O)[C@H]3C1)OCO5 | – | – | inhibition [15]: Active
O=C1C=C[C@]23CC[N@](Cc4cscc42)[C@H]3C1 | 44 µM | 25 µM | –
CC[C@]1(O)C[C@@H]2CN(CCc3c([nH]c4ccccc34)[C@@](C(=O)OC)(c3cc4c(cc3OC)N(C)[C@H]3[C@@](O)(C(=O)OC)[C@H](OC(C)=O)[C@]5(CC)C=CCN6CC[C@]43[C@@H]65)C2)C1 [VINBLASTINE] | – | – | RatioGI50 [16]: >1000
COc1cc2c(cc1OC(C)=O)C[N@@]1CC[C@@]23C=CC(=O)C[C@H]13 | > 100 µM | > 100 µM | –
O[C@H]1C=C[C@@]23c4cc5c(cc4CN(C[C@@H]2O)[C@H]3C1)OCO5 | – | – | GI50 [9]: 53 µM; GI50 [10]: 99 µM; GI50 [11]: 41 µM; GI50 [12]: 27 µM; GI50 [13]: 38 µM

SMILES | GI50 [1] | GI50 [2] | other results
COc1cc2c(cc1O)CN(C(=O)C(F)(F)F)CCC21C=CC(=O)C=C1 | > 100 µM | > 100 µM | –
COc1cc2c(cc1OC)[C@@]13C=CC(=O)C[C@@H]1[N@](CC3)C2 | > 100 µM | 64 µM | –
O=C1C=C[C@]23CC[N@](Cc4cc5c(cc42)OCO5)[C@H]3C1 | 24 µM | 25 µM | –
O[C@H]1[C@H]2c3cc4c(cc3CN3CCC(=C[C@@H]1O)[C@H]23)OCO4 | – | – | inhibition [15]: Active
COc1cc2c(cc1OC)C1(C=CC(=O)C=C1)CCN(C(=O)C(F)(F)F)C2 | > 100 µM | 83 µM | –
O=C1C=CC2(C=C1)CCN(C(=O)C(F)(F)F)Cc1cc3c(cc12)OCO3 | 30 µM | 24 µM | –
C#CCCCC(=O)Oc1cc2c(cc1OC)[C@@]13C=CC(=O)C[C@@H]1[N@](CC3)C2 | 53 µM | 43 µM | –
O=C1C=C[C@]23CC[N@](Cc4cc(OCc5ccccc5)c(OCc5ccccc5)cc42)[C@H]3C1 | 4 µM | 3 µM | GI50 [17]: 4 µM; GI50 [7]: 7 µM; GI50 [8]: 2 µM; GI50 [9]: 7 µM; GI50 [10]: 7 µM; GI50 [11]: 5 µM; GI50 [12]: 6 µM; GI50 [13]: 5 µM
COc1cc2c(cc1OCc1ccccc1)C[N@@]1CC[C@@]23C=CC(=O)C[C@H]13 | 15 µM | 12 µM | –
COc1cc2c(cc1OC(=O)c1ccccc1)C[N@@]1CC[C@@]23C=CC(=O)C[C@H]13 | 45 µM | 35 µM | –
O=C1C=CC2(C=C1)CCN(C(=O)C(F)(F)F)Cc1cc(OCc3ccccc3)c(OCc3ccccc3)cc12 | 25 µM | 17 µM | –
O=C1C=C[C@]23CC[N@](Cc4cc5c(cc42)OCCO5)[C@H]3C1 | 19 µM | 13 µM | –
O=C1C=CC2(C=C1)CCN(C(=O)C(F)(F)F)Cc1cccc(OCc3ccccc3)c12 | 14 µM | 11 µM | –
COc1cc([C@@H]2c3cc4c(cc3[C@H](O)[C@H]3COC(=O)[C@H]23)OCO4)cc(OC)c1OC [PODOFILOX] | – | – | inhibition (INH) [18]: 50%
O=C1C=C[C@]23CC[N@](Cc4cc(OCc5ccccc5)ccc42)[C@H]3C1 | 14 µM | 8 µM | –
O=C1C=CC2(C=C1)CCN(C(=O)C(F)(F)F)Cc1cc(OCc3ccccc3)ccc12 | 40 µM | 16 µM | –
